Experimental data taken from ChEMBL document CHEMBL2321694, “Novel 3-hydroxy vinylboronates influence sphingolipid metabolism, cause apoptosis in Jurkat cells and prevent tumor development in nude mice” (Bioorg Med Chem Lett, 2013).
The source made the active and inactive calls. No cut-off for these calls is given here.

Assays:
[1] = system: HT-29; assay: Cytotoxicity against human HT-29 cells assessed as cell survival after 72 hrs by MTT assay; format: functional, cell-based
Outline: (§1)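 Cells at 1 × 10^6 cells/ml were plated in RPMI 1640 without FCS; adherent lines (HT-29, ARH-77, Melanoma-624) were left overnight to attach first. Compound was added and MTT read after 72 h incubation at 37 °C, 5% CO2; IC50 derived.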

[2] = system: ARH-77; assay: Cytotoxicity against human ARH77 cells assessed as cell survival after 72 hrs by MTT assay; format: functional, cell-based; outline: as §1
[3] = system: HT-29; assay: Antitumor activity against human HT-29 cells xenografted in nude mouse assessed as tumor growth inhibition at 50 mg/kg, ip measured up to day 33; format: functional, organism-based; set-up: dose 50 mg/kg
[4] = system: Jurkat; assay: Cytotoxicity against human Jurkat cells assessed as cell survival after 72 hrs by MTT assay in presence of 10% FCS; format: functional, cell-based
Outline: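 Jurkat MTT viability run in RPMI 1640 with 10% FCS, 72 h incubation with compound at 37 °C, 5% CO2; IC50 derived.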

[5] = system: Mus musculus; assay: Toxicity in nude mouse xenografted with human HT-29 cells assessed as adverse effect at 50 mg/kg, ip up to day 50; format: organism-based; set-up: dose 50 mg/kg, route intraperitoneal; settings: in vivo
Outline: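 HT-29 xenograft (1 × 10^6 cells sc) in female nude mice dosed ip once daily for 3 weeks (15 injections) in cremophor/ethanol/water (10:10:80), followed to day 50; general health checked daily by weighing and clinical examination.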

[6] = system: Jurkat; assay: Reduction of sphingomyelin synthesis in fluorescent Bodipy-12-ceramide-treated human Jurkat cells administered 30 mins prior to Bodipy-12-ceramide addition measured after 72 hrs by HPLC analysis in presence of 10% FCS; format: functional, cell-based
Outline: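 Jurkat cells (0.75 × 10^6 cells/ml) in medium with 10% FCS received compound or vehicle (0.1% DMSO); 30 min later 0.25 μM Bodipy-12-ceramide was added. After 72 h, lipids were extracted with dichloromethane/methanol, and ceramide and sphingomyelin percentages were quantified by C18 HPLC with fluorescence detection (Ex 505, Em 530 nm). Mean ± s.d., t test versus vehicle.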

[7] = system: HT-29; assay: Antitumor activity against human HT-29 cells xenografted in nude mouse assessed as tumor growth inhibition at 50 mg/kg, ip measured after 33 days; format: functional, organism-based; set-up: dose 50 mg/kg
Outline: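 Female nude mice 5–6 weeks old (SPF, ~22 °C, 12-h light–dark) injected sc with 1 × 10^6 HT-29 cells, randomized same day to 50 mg/kg (n=5) or vehicle cremophor/ethanol/water (10:10:80) (n=6). Once-daily ip injections for 3 weeks (15 injections), then 4 weeks follow-up; read-out was percentage of tumor-free mice over time.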

[8] = system: Jurkat; assay: Cell cycle arrest at human Jurkat cells assessed as accumulation at sub G1 phase at 100 uM after 24 hrs by propidium iodide staining-based FACS flow cytometric analysis relative to control; format: functional
Outline: (§2)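 Jurkat cells at 1 × 10^6 cells/ml were exposed to compound or vehicle (0.2% DMSO) for 24 h. They were then fixed in cold 70% ethanol, and RNAse (50 μg/ml) and PI were added in PBS. Cell-cycle distribution, including sub-G1, was read by flow cytometry. Data are mean ± s.d., with t test versus naïve control.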

[9] = system: Jurkat; assay: Induction of apoptosis in human Jurkat cells assessed as increase in apoptotic cells at 100 uM after 24 hrs by annexin V-propidium iodide staining-based FACS flow cytometric analysis (reference value: 11.99%); format: functional
[10] = system: Jurkat; assay: Cytotoxicity against human Jurkat cells assessed as cell survival after 72 hrs by MTT assay; format: functional, cell-based; outline: as §1
[11] = system: Jurkat; assay: Cell cycle arrest at human Jurkat cells assessed as accumulation at sub G1 phase at 20 to 50 uM after 24 hrs by propidium iodide staining-based FACS flow cytometric analysis; format: functional; settings: 100 uM, in the assay text read “100 uM” for “20 to 50 uM”; outline: as §2
[12] = Cytotoxicity against human Melanoma-624 cells assessed as cell survival after 72 hrs by MTT assay; format: functional, cell-based; settings: Homo sapiens, 624, 72 h; outline: as §1
[13] = Homo sapiens, HT-29, 72 h, read-out: IC50
[14] = Homo sapiens, ARH-77, 72 h, read-out: IC50

**Q.** What does the source list for `CCC/C(=C\B1OC(C)(C)C(C)(C)O1)C(O)(c1ccccc1)C1CC1` (stereo unspecified)?
**A.** IC50 [1, 13]: 83.9 µM; IC50 [2, 14]: 55.2 µM

**Q.** With `CCCCCCC(C)(O)/C(=C/B1OC(C)(C)C(C)(C)O1)CCC` (stereo unspecified) as the compound, how does the IC50 [1, 13] read?
**A.** 57.2 µM

**Q.** And the IC50 [2, 14]?
**A.** 33.9 µM

**Q.** What does the source list for `CCCCCCCC/C(=C\B1OC(C)(C)C(C)(C)O1)C(C)(O)CCCCCC` (stereo unspecified)?
**A.** IC50 [1, 13]: > 100 µM; IC50 [2, 14]: 79.1 µM

**Q.** For `CCCCC/C(=C\B1OC(C)(C)C(C)(C)O1)C(O)(c1ccccc1)C1CC1` (stereo unspecified), which IC50 ([1]; ht-29) is on record?
**A.** Not Active

**Q.** And the IC50 [2, 14]?
**A.** 10.4 µM

**Q.** For `CCCCCCCC/C(=C\B1OC(C)(C)C(C)(C)O1)C(O)(c1ccccc1)C1CC1` (stereo unspecified), which IC50 [1, 13] is on record?
**A.** 18.3 µM

**Q.** And the TGI [3]?
**A.** Active

**Q.** What about the IC50 [4] of the same compound?
**A.** 84 µM

**Q.** And the Activity [5]?
**A.** Non-toxic

**Q.** And the Activity [6]?
**A.** Dose-dependent effect

**Q.** What about the TGI [7] of the same compound?
**A.** inactive

**Q.** What about the “fold change (FC)” value [8] of the same compound?
**A.** >2

**Q.** What about the Activity [9] of the same compound?
**A.** 15.22%

**Q.** And the IC50 [10]?
**A.** 16.3 µM

**Q.** What about the Activity [11] of the same compound?
**A.** Active

**Q.** And the IC50 [12]?
**A.** 32.3 µM

**Q.** What about the IC50 [2, 14] of the same compound?
**A.** 6.36 µM

**Q.** Which results are given for `CCC/C(=C\B1OC(C)(C)C(C)(C)O1)C(O)c1ccccc1` (stereo unspecified)?
**A.** IC50 [1, 13]: > 100 µM; IC50 ([2]; arh-77): Not Active

**Q.** With `CCCCC(C)(O)/C(=C/B1OC(C)(C)C(C)(C)O1)CCC` (stereo unspecified) as the compound, how does the IC50 [1, 13] read?
**A.** 69.6 µM

**Q.** And the IC50 [2, 14]?
**A.** 54.6 µM

**Q.** With `CCC/C(=C\B1OC(C)(C)C(C)(C)O1)C1(O)CCCc2ccccc21` (stereo unspecified) as the compound, how does the IC50 [1, 13] read?
**A.** 86.8 µM

**Q.** What about the IC50 [2, 14] of the same compound?
**A.** 64.9 µM
